In ChEMBL document CHEMBL1124106, “Synthesis of diethylenetriaminepentaacetic acid conjugated inulin and utility for cellular uptake of liposomes” (J Med Chem, 1988):
Several values for one entry are separate records, joined by “and”; a condition that tells them apart may be missing. Identical values can stand only once.

What was measured:
[1] = tested on: Mus musculus; test: Biodistribution in mice leg muscle, after 1 hr of intravenous administration of 1-2 ug ofcompound (entrapped in bovine brain sphingomyelin/ cholesterol multilamellar vehicles); assay type: ADME, organism-based, Muscle tissue; details: in vivo
In short: (§1)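 BALB/c mice (about 25 g), 3–5 per group, given 50–100 μL tail-vein injection of 111In-labeled conjugate entrapped in SM/CH (2:1 mol/mol) multilamellar vesicles, approx. 100 000 cpm; dose 1–2 μg phospholipid/g body weight. Killed by cervical dislocation at set times; blood, cumulative excretion and rinsed, blotted, weighed tissues γ-counted, blood background subtracted. Result is % injected dose ± SD.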

[2] = tested on: Mus musculus; test: Biodistribution in mice kidneys, after 24 hr of intravenous administration of 1-2 ug of compound (entrapped in bovine brain sphingomyelin/ cholesterol multilamellar vehicles); assay type: ADME, organism-based, Kidney; details: in vivo; in short: as §1
[3] = tested on: Mus musculus; test: Biodistribution in mice intestine, after 24 hr of intravenous administration of 1-2 ug of compound (entrapped in bovine brain sphingomyelin/ cholesterol multilamellar vehicles); assay type: ADME, organism-based; details: in vivo; in short: as §1
[4] = tested on: Mus musculus; test: Biodistribution of compound in mice blood after 0.17 hr of intravenous injection; assay type: ADME, organism-based; details: in vivo
In short: (§2)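 BALB/c mice (about 25 g), n = 4. Free ¹¹¹In- or ⁶⁷Ga-labeled compound (50–100 μL, about 100 000 cpm) was injected into a tail vein. Mice were held in separate cages and killed by cervical dislocation, with blood and cumulative excreta collected. Tissues were rinsed, blotted, weighed and γ-counted, with blood background subtracted (blood volume 8.0%). Values are % injected dose ± SD.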

[5] = Biodistribution in mice excretion, after 24 hr of intravenous administration of 1-2 ug of ofcompound (entrapped in bovine brain sphingomyelin/ cholesterol multilamellar vehicles); assay type: ADME, organism-based; details: mouse, excretion (excreta, not specified further), read-out: ID; in short: as §1
[6] = tested on: Mus musculus; test: Biodistribution in mice heart, after 24 hr of intravenous administration of 1-2 ug of compound (entrapped in bovine brain sphingomyelin/ cholesterol multilamellar vehicles); assay type: ADME, organism-based; details: in vivo; in short: as §1
[7] = tested on: Mus musculus; test: Biodistribution of compound in mice leg muscle after 0.17 hr of intravenous injection; assay type: ADME, organism-based, Muscle tissue; details: in vivo; in short: as §2
[8] = tested on: Mus musculus; test: Biodistribution of compound in mice kidneys after 21 hr of intravenous injection; assay type: ADME, organism-based, Kidney; details: in vivo; in short: as §2

Work on `NCCNC(=O)CN(CCN(CCN(CC(=O)O)CC(=O)O)CC(=O)O)CC(=O)O` yielded an ID [1] of 0.3%, an ID [2] of 0.5% and an ID [3] of 0.8%. The ID [4] was 21.1% and 20.9%, the dose excreted at 24 h [5] was 0% and the ID [6] was 0%. The ID [7] was 3.2% and 3.1% and the ID [8] was 0.8% and 0.9%.
